Molecules are shown by their SMILES. Structures can show the parent of a compound that is named as a salt.

The target in data set [1] is T1, Transmembrane protease serine 4 (Homo sapiens, UniProt Q9NRS4). Kind of data set: Inhibition of N-terminal His6-tagged recombinant TMPRSS4 (unknown origin) fused with enterokinase cleavage sequence DYKDDDGDYKDDDDK expressed in Escherichia coli BL21 (DE3) using Z-Phe-Arg-7-amido-4-methylcoumarin hydrochloride as substrate by fluorometric analysis.
In data set [2] the target is T1, Transmembrane protease serine 4. The data set can be described thus: Inhibition of TMPRSS4 in human SW480 cells assessed as inhibition of cell invasion at 0.1 uM relative to control. Type of data set: cell-based. In short, it runs like this: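 SW480 cells overexpressing TMPRSS4 (clone T19) left to invade reconstituted basement membrane (Matrigel) with 0.1 µM compound present. Invasion expressed as percent inhibition relative to DMSO negative control.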

Data set [3] is described as follows: Cytotoxicity against human SW480 cells overexpressing TMPRSS4 assessed as cell viability at 0.1 uM after 2 days by CCK-8 assay. Type of data set: cell-based. As to conditions: read-out: Activity. In short, it runs like this: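 Seeded at 10,000 cells/well, exposed to 0.1 µM compound or none at 37 °C for 2 days; CCK-8 reagent added and absorbance read at 450 nm. Higher value taken as lower cytotoxicity.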
(In general: Tetrazolium assays rely on reduction of a dye to a coloured formazan, in cell work by metabolically active cells.)

T1 sequence (Q9NRS4 whole entry, the tested form may be a part): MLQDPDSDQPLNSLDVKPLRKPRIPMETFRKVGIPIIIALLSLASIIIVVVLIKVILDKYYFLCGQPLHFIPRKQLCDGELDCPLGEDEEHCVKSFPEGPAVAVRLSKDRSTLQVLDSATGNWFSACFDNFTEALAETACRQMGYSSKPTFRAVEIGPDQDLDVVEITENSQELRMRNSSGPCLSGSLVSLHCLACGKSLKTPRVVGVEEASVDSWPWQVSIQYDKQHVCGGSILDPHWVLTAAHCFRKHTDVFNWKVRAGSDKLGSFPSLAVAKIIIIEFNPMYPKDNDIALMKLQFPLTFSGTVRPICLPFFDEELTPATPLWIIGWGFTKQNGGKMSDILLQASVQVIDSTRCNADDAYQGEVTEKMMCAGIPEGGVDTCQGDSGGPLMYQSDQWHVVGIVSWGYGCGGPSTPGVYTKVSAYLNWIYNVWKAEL

The IC50 is the concentration at which inhibition is half-maximal. For `COc1cc(NC(=O)c2cc(Cl)ccc2O)cc(C(F)(F)F)c1`, the IC50 in data set [1] came out at 16 µM.

Consider `O=C(Nc1cc(C(F)(F)F)cc(C(F)(F)F)c1)c1cccc(Cl)c1O`, for which the half-inhibitory concentration (IC50) in data set [1] came to 12 µM.

As usually defined, the inhibition is the drop in the measured response relative to a control, in per cent. In the case of `O=C(Nc1cc(C(F)(F)F)cc(C(F)(F)F)c1)c1cc([N+](=O)[O-])ccc1O`, the IC50 in data set [1] was 12 µM. Moreover, the inhibition in data set [2] was determined as 26%. In data set [3], the viability at 48 h, 0.1 µM stood at 96%.

`N#Cc1ccc(NC(=O)c2cc(Cl)ccc2O)cc1`: the IC50 in data set [1] turned out to be 76 µM.

Turning to `O=C(Nc1ccc(Cl)nc1)c1cc(Cl)ccc1O`, the IC50 in data set [1] is above 100 µM.

As to `O=C(Nc1cc(C(F)(F)F)cc(C(F)(F)F)c1)c1c[nH]c2ccccc2c1=O`, the IC50 in data set [1] is above 100 µM.

Regarding `O=C(Nc1cc(C(F)(F)F)ccc1C(F)(F)F)c1cc(Cl)ccc1O`, in data set [1], the IC50 is 20 µM.

For `O=C(Nc1cccc(C(F)(F)F)c1)c1cc(Cl)ccc1O`, the IC50 in data set [1] was found to be 13 µM.

As for `O=C(Nc1ncccn1)c1cc(Cl)ccc1O`, the IC50 in data set [1] is above 100 µM.

With `O=C(Nc1cc(C(F)(F)F)cc(C(F)(F)F)c1)c1cc(Cl)ccc1O` [IMD-0354], in data set [1], the IC50 is 11 µM. For the same compound, in data set [2], the inhibition is 45%. The viability at 48 h, 0.1 µM in data set [3] amounted to 90%.

On to `Cc1ccc(O)c(C(=O)Nc2cc(C(F)(F)F)cc(C(F)(F)F)c2)c1`, for which, in data set [1], the 50% inhibitory concentration (IC50) stood at 28 µM.

Regarding `O=C(Nc1cc(C(F)(F)F)ccc1F)c1cc(Cl)ccc1O`, in data set [1], the IC50 stood at 28 µM.

With `O=C(Nc1cc(Br)cc(C(F)(F)F)c1)c1cc(Cl)ccc1O`, the IC50 in data set [1] turned out to be 12 µM. The inhibition in data set [2] stood at 43%. Besides, the viability at 48 h, 0.1 µM in data set [3] worked out at 93%.

As to `O=C(Nc1cc(C(F)(F)F)cc(C(F)(F)F)c1)c1cc(Cl)cnc1O`, in data set [1], the half-inhibitory concentration (IC50) is above 100 µM.

With `NCCc1ccc(S(=O)(=O)F)cc1` [4-AMINOETHYLBENZENESULFONYL FLUORIDE HYDROCHLORIDE], the IC50 in data set [1] was found to be 39 µM.

For `O=C(NCc1cc(C(F)(F)F)cc(C(F)(F)F)c1)c1cc(Cl)ccc1O`, the IC50 in data set [1] is 18 µM.

Turning to `O=C(Nc1cc(C(F)(F)F)cc(C(F)(F)F)c1)c1ccc2ccccc2c1O`, the IC50 in data set [1] was above 100 µM.

Turning to `O=C(Nc1ccc(Cl)c(C(F)(F)F)c1)c1cc(Cl)ccc1O`, the IC50 in data set [1] came out at 35 µM.

With `Cc1c(C(F)(F)F)cc(NC(=O)c2cc(Cl)ccc2O)cc1C(F)(F)F`, the IC50 in data set [1] is 10 µM. Besides, the inhibition in data set [2] turned out to be 43%. In addition, the viability at 48 h, 0.1 µM in data set [3] was found to be 90%.

Consider `O=C(Nc1cc(Cl)cc(Cl)c1)c1cc(Cl)ccc1O`, for which, in data set [1], the IC50 is 19 µM.

In the case of `O=C(Nc1cnc2ccccc2c1)c1cc(Cl)ccc1O`, in data set [1], the IC50 came out at 85 µM.

`O=C(Nc1cc(C(F)(F)F)cc(C(F)(F)F)c1)c1cc(F)ccc1O`: in data set [1], the IC50 came out at 29 µM.

With `O=C(Nc1cc(C(F)(F)F)cc(C(F)(F)F)c1)c1cc(Cl)ccc1OCc1ccccc1`, the IC50 in data set [1] was above 100 µM.

On to `O=C(Nc1ccc(C(F)(F)F)cn1)c1cc(Cl)ccc1O`, for which the half-maximal inhibitory concentration (IC50) in data set [1] is above 100 µM.

Consider `COc1ccc(O)c(C(=O)Nc2cc(C(F)(F)F)cc(C(F)(F)F)c2)c1`, for which, in data set [1], the IC50 turned out to be 29 µM.

For the compound `O=C(Nc1cc(Cl)c(Cl)c(Cl)c1)c1cc(Cl)ccc1O`, in data set [1], the IC50 is above 100 µM.

For the compound `N#Cc1ccc(O)c(C(=O)Nc2cc(C(F)(F)F)cc(C(F)(F)F)c2)c1`, the IC50 in data set [1] was found to be 19 µM.

As for `CC(=O)Oc1ccc(Cl)cc1C(=O)Nc1cc(C(F)(F)F)cc(C(F)(F)F)c1`, the IC50 in data set [1] is above 100 µM.

On to `O=C(Nc1ccc(Br)c(C(F)(F)F)c1)c1cc(Cl)ccc1O`, for which the half-maximal inhibitory concentration (IC50) in data set [1] worked out at 30 µM.

Consider `Cc1cc(C)cc(NC(=O)c2cc(Cl)ccc2O)c1`, for which the IC50 in data set [1] came to 39 µM.

Take `O=C(Nc1ccccc1)c1cc(Cl)ccc1O`: the half-inhibitory concentration (IC50) in data set [1] is 50 µM.

Turning to `NC(=O)c1ccc(O)c(C(=O)Nc2cc(C(F)(F)F)cc(C(F)(F)F)c2)c1`, the IC50 in data set [1] is above 100 µM.

Consider `COc1c(C(F)(F)F)cc(NC(=O)c2cc(Cl)ccc2O)cc1C(F)(F)F`, for which the half-maximal inhibitory concentration (IC50) in data set [1] turned out to be 12 µM.

Regarding `O=C(Nc1ccnc(Cl)c1)c1cc(Cl)ccc1O`, the IC50 in data set [1] was above 100 µM.

Take `O=C(Nc1cc(C(F)(F)F)cc(C(F)(F)F)c1)c1ccc(Cl)cc1O`: the IC50 in data set [1] amounted to 12 µM.

In the case of `N#Cc1ccc(NC(=O)c2cc(Cl)ccc2O)nc1`, the IC50 in data set [1] stood at 80 µM.

`O=C(Nc1cc(C(F)(F)F)cc(C(F)(F)F)c1)c1ccccc1O`: in data set [1], the IC50 was above 100 µM.

For the compound `O=C(Nc1cc(C(F)(F)F)c(Br)c(C(F)(F)F)c1)c1cc(Cl)ccc1O`, the IC50 in data set [1] is 6 µM. For the same compound, in data set [2], the inhibition amounted to 53%. The viability at 48 h, 0.1 µM in data set [3] was 89%.

Regarding `O=C(Nc1cc(C(F)(F)F)cc(C(F)(F)F)c1)c1cc(Br)ccc1O`, the IC50 in data set [1] was 13 µM.

Regarding `O=C(Nc1ccc(C(F)(F)F)c(C(F)(F)F)c1)c1cc(Cl)ccc1O`, the IC50 in data set [1] came out at 13 µM.

Source of the values: ChEMBL document CHEMBL2331365, “Discovery of novel 2-hydroxydiarylamide derivatives as TMPRSS4 inhibitors” (Bioorg Med Chem Lett, 2013).
